This passage reports Activity results from ChEMBL document CHEMBL5143728, “Next-Generation Diprovocims with Potent Human and Murine TLR1/TLR2 Agonist Activity That Activate the Innate and Adaptive Immune Response” (J Med Chem, 2022).

For one assay, the target named is Toll-like receptor 1/2 (Homo sapiens, UniProt O60603+Q15399). Briefly: Agonist activity at TLR1/TLR2 in human THP-1 derived macrophages assessed as stimulation of TNF alpha release measured for 4 hrs by ELISA based assay relative to diprovocim-1. The note with it: filed as agonist. The class given is cell-based. Also noted: Activity: concentration or dose not given beside the values. The essentials:
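THP-1 cells differentiated with 100 nM PMA in RPMI/10% FBS for 24 h, washed, then rested 24 h in fresh medium. Seeded at 0.5 × 10⁵ cells/well and exposed to graded compound concentrations for 4 h, with final DMSO held at 0.1%. LPS served as positive control and DMSO as negative control. Supernatant human TNF-α was read by ELISA. EC50 from duplicate means.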
In general terms: In an ELISA, binding on a coated surface is turned into a signal by an enzyme label.

In assay [1] the target is Toll-like receptor 1/2 (Mus musculus) (UniProt Q9QUN7+Q9EPQ1). Briefly: Agonist activity at TLR1/TLR2 in wild type C57BL/6J mouse macrophages assessed as stimulation of TNF alpha release measured for 4 hrs by ELISA based assay relative to diprovocim-1. Particulars: Macrophage, filed as agonist. Also noted: Activity: concentration or dose not given beside the values. The class given is cell-based. The essentials: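 Thioglycolate-elicited peritoneal macrophages from wild type C57BL/6J mice, harvested by PBS lavage 4 d after i.p. 4% thioglycolate. Cultured in DMEM/10% FBS at 37 °C, 5% CO2, seeded at 1 × 10⁵ cells/well and exposed to graded compound concentrations for 4 h, with final DMSO ≤0.5% held constant. LPS served as positive control. Supernatant mouse TNF-α was read by ELISA. EC50 from duplicate means.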

As to `O=C(CO)OCCCCCCCCCCCCNC(=O)[C@@H]1CN(C(=O)c2ccc(C(=O)N3C[C@@H](C(=O)N[C@H]4C[C@@H]4c4ccccc4)[C@H](C(=O)N[C@H]4C[C@@H]4c4ccccc4)C3)cc2)C[C@H]1C(=O)N[C@H]1C[C@@H]1c1ccccc1`, the Activity at Toll-like receptor 1/2 amounted to 100%; in assay [1], 140%.
Take `O=C(CNC(=O)c1ccc(C(=O)O)cc1)OCCCCCCCCCCCCNC(=O)[C@@H]1CN(C(=O)c2ccc(C(=O)N3C[C@@H](C(=O)N[C@H]4C[C@@H]4c4ccccc4)[C@H](C(=O)N[C@H]4C[C@@H]4c4ccccc4)C3)cc2)C[C@H]1C(=O)N[C@H]1C[C@@H]1c1ccccc1`: the values for the Activity (on Toll-like receptor 1/2; in assay [1]) were 100% and 60%, respectively.
On to `CC(=O)NCC(=O)OCCCCCCCCCCCCNC(=O)[C@@H]1CN(C(=O)c2ccc(C(=O)N3C[C@@H](C(=O)N[C@H]4C[C@@H]4c4ccccc4)[C@H](C(=O)N[C@H]4C[C@@H]4c4ccccc4)C3)cc2)C[C@H]1C(=O)N[C@H]1C[C@@H]1c1ccccc1`, for which the Activity on Toll-like receptor 1/2 came out at 90%; in assay [1], 180%.
In the same order, the values of `CN(CC(=O)OCCCCCCCCCCCCNC(=O)[C@@H]1CN(C(=O)c2ccc(C(=O)N3C[C@@H](C(=O)N[C@H]4C[C@@H]4c4ccccc4)[C@H](C(=O)N[C@H]4C[C@@H]4c4ccccc4)C3)cc2)C[C@H]1C(=O)N[C@H]1C[C@@H]1c1ccccc1)C(=O)OC(C)(C)C` are 100% and 110%.
Regarding `CC(C)(C)OC(=O)Nc1ccc(C(=O)OCCCCCCCCCCCCNC(=O)[C@@H]2CN(C(=O)c3ccc(C(=O)N4C[C@@H](C(=O)N[C@H]5C[C@@H]5c5ccccc5)[C@H](C(=O)N[C@H]5C[C@@H]5c5ccccc5)C4)cc3)C[C@H]2C(=O)N[C@H]2C[C@@H]2c2ccccc2)cc1`, the Activity on Toll-like receptor 1/2 was found to be 90%; in assay [1] it was 540%.
The matching figures for `CC(C)(C)OC(=O)NNC(=O)OCCCCCCCCCCCCNC(=O)[C@@H]1CN(C(=O)c2ccc(C(=O)N3C[C@@H](C(=O)N[C@H]4C[C@@H]4c4ccccc4)[C@H](C(=O)N[C@H]4C[C@@H]4c4ccccc4)C3)cc2)C[C@H]1C(=O)N[C@H]1C[C@@H]1c1ccccc1`: 100% and 220%.
`Nc1ccc(CCCCCCCCNC(=O)[C@@H]2CN(C(=O)c3ccc(C(=O)N4C[C@@H](C(=O)N[C@H]5C[C@@H]5c5ccccc5)[C@H](C(=O)N[C@H]5C[C@@H]5c5ccccc5)C4)cc3)C[C@H]2C(=O)N[C@H]2C[C@@H]2c2ccccc2)cc1`: the Activity at Toll-like receptor 1/2 was found to be 100%; in assay [1], 250%.
In the same order, the values of `CC(C)(C)OC(=O)N[C@@H](CCCCNC(=O)OCC1c2ccccc2-c2ccccc21)C(=O)OCCCCCCCCCCCCNC(=O)[C@@H]1CN(C(=O)c2ccc(C(=O)N3C[C@@H](C(=O)N[C@H]4C[C@@H]4c4ccccc4)[C@H](C(=O)N[C@H]4C[C@@H]4c4ccccc4)C3)cc2)C[C@H]1C(=O)N[C@H]1C[C@@H]1c1ccccc1` are 100% and 200%.
`NC(=O)CCCCCCCCCCCNC(=O)[C@@H]1CN(C(=O)c2ccc(C(=O)N3C[C@@H](C(=O)N[C@H]4C[C@@H]4c4ccccc4)[C@H](C(=O)N[C@H]4C[C@@H]4c4ccccc4)C3)cc2)C[C@H]1C(=O)N[C@H]1C[C@@H]1c1ccccc1`: the Activity stood at 110% on Toll-like receptor 1/2 and 120% in assay [1].
On to `CC(C)(C)OC(=O)/C=C/C(=O)NCC(=O)OCCCCCCCCCCCCNC(=O)[C@@H]1CN(C(=O)c2ccc(C(=O)N3C[C@@H](C(=O)N[C@H]4C[C@@H]4c4ccccc4)[C@H](C(=O)N[C@H]4C[C@@H]4c4ccccc4)C3)cc2)C[C@H]1C(=O)N[C@H]1C[C@@H]1c1ccccc1`, for which the Activity is 90% at Toll-like receptor 1/2 and 110% in assay [1].
The matching figures for `CNC(=O)CCCCCCCCCCCNC(=O)[C@@H]1CN(C(=O)c2ccc(C(=O)N3C[C@@H](C(=O)N[C@H]4C[C@@H]4c4ccccc4)[C@H](C(=O)N[C@H]4C[C@@H]4c4ccccc4)C3)cc2)C[C@H]1C(=O)N[C@H]1C[C@@H]1c1ccccc1`: 120% and 150%.
The matching figures for `CC(=O)OCCCCCCCCCCCCNC(=O)[C@@H]1CN(C(=O)c2ccc(C(=O)N3C[C@@H](C(=O)N[C@H]4C[C@@H]4c4ccccc4)[C@H](C(=O)N[C@H]4C[C@@H]4c4ccccc4)C3)cc2)C[C@H]1C(=O)N[C@H]1C[C@@H]1c1ccccc1`: 90% and 140%.
The matching figures for `CC(C)(C)OC(=O)c1ccc(C(=O)NCCOCCCCCCCCCCCCNC(=O)[C@@H]2CN(C(=O)c3ccc(C(=O)N4C[C@@H](C(=O)N[C@H]5C[C@@H]5c5ccccc5)[C@H](C(=O)N[C@H]5C[C@@H]5c5ccccc5)C4)cc3)C[C@H]2C(=O)N[C@H]2C[C@@H]2c2ccccc2)cc1`: 110% and 160%.
Regarding `CC(C)(C)OC(=O)N[C@@H](CCC(=O)OCc1ccccc1)C(=O)OCCCCCCCCCCCCNC(=O)[C@@H]1CN(C(=O)c2ccc(C(=O)N3C[C@@H](C(=O)N[C@H]4C[C@@H]4c4ccccc4)[C@H](C(=O)N[C@H]4C[C@@H]4c4ccccc4)C3)cc2)C[C@H]1C(=O)N[C@H]1C[C@@H]1c1ccccc1`, the Activity at Toll-like receptor 1/2 stood at 100%; in assay [1] it was 210%.
Take `CC(C)(C)OC(=O)NCCCCCCCCCCCCNC(=O)[C@@H]1CN(C(=O)c2ccc(C(=O)N3C[C@@H](C(=O)N[C@H]4C[C@@H]4c4ccccc4)[C@H](C(=O)N[C@H]4C[C@@H]4c4ccccc4)C3)cc2)C[C@H]1C(=O)N[C@H]1C[C@@H]1c1ccccc1`: the values for the Activity (at Toll-like receptor 1/2; in assay [1]) were 70% and 120%, respectively.
Take `CC(C)(C)OC(=O)N1CCC[C@H]1C(=O)OCCCCCCCCCCCCNC(=O)[C@@H]1CN(C(=O)c2ccc(C(=O)N3C[C@@H](C(=O)N[C@H]4C[C@@H]4c4ccccc4)[C@H](C(=O)N[C@H]4C[C@@H]4c4ccccc4)C3)cc2)C[C@H]1C(=O)N[C@H]1C[C@@H]1c1ccccc1`: the Activity on Toll-like receptor 1/2 is 90%; in assay [1], 100%.
Consider `CC(C)(C)OC(=O)NCC(=O)NCCCCCCCCCCCCNC(=O)[C@@H]1CN(C(=O)c2ccc(C(=O)N3C[C@@H](C(=O)N[C@H]4C[C@@H]4c4ccccc4)[C@H](C(=O)N[C@H]4C[C@@H]4c4ccccc4)C3)cc2)C[C@H]1C(=O)N[C@H]1C[C@@H]1c1ccccc1`, for which the Activity (at Toll-like receptor 1/2; in assay [1]) was 90% each time.
Regarding `CC(C)(C)OC(=O)NCCOCCCCCCCCCCCCNC(=O)[C@@H]1CN(C(=O)c2ccc(C(=O)N3C[C@@H](C(=O)N[C@H]4C[C@@H]4c4ccccc4)[C@H](C(=O)N[C@H]4C[C@@H]4c4ccccc4)C3)cc2)C[C@H]1C(=O)N[C@H]1C[C@@H]1c1ccccc1`, the Activity on Toll-like receptor 1/2 stood at 100%; in assay [1], 220%.
Consider `CC(C)(C)OC(=O)c1ccc(C(=O)NCC(=O)OCCCCCCCCCCCCNC(=O)[C@@H]2CN(C(=O)c3ccc(C(=O)N4C[C@@H](C(=O)N[C@H]5C[C@@H]5c5ccccc5)[C@H](C(=O)N[C@H]5C[C@@H]5c5ccccc5)C4)cc3)C[C@H]2C(=O)N[C@H]2C[C@@H]2c2ccccc2)cc1`, for which the Activity on Toll-like receptor 1/2 turned out to be 100%; in assay [1], 130%.
For the compound `CC(C)(C)OC(=O)COCCCCCCCCCCCCNC(=O)[C@@H]1CN(C(=O)c2ccc(C(=O)N3C[C@@H](C(=O)N[C@H]4C[C@@H]4c4ccccc4)[C@H](C(=O)N[C@H]4C[C@@H]4c4ccccc4)C3)cc2)C[C@H]1C(=O)N[C@H]1C[C@@H]1c1ccccc1`, the Activity on Toll-like receptor 1/2 worked out at 100%; in assay [1] it was 270%.
For the compound `CC(C)(C)OC(=O)CCOCCOCCOCCNC(=O)CCCCCCCCCCCNC(=O)[C@@H]1CN(C(=O)c2ccc(C(=O)N3C[C@@H](C(=O)N[C@H]4C[C@@H]4c4ccccc4)[C@H](C(=O)N[C@H]4C[C@@H]4c4ccccc4)C3)cc2)C[C@H]1C(=O)N[C@H]1C[C@@H]1c1ccccc1`, the Activity was 100% on Toll-like receptor 1/2 and 140% in assay [1].
In the same order, the values of `CC(C)(C)OC(=O)NCC(=O)NCC(=O)OCCCCCCCCCCCCNC(=O)[C@@H]1CN(C(=O)c2ccc(C(=O)N3C[C@@H](C(=O)N[C@H]4C[C@@H]4c4ccccc4)[C@H](C(=O)N[C@H]4C[C@@H]4c4ccccc4)C3)cc2)C[C@H]1C(=O)N[C@H]1C[C@@H]1c1ccccc1` are 110% and 110%.
Regarding `CSCC[C@H](NC(=O)OC(C)(C)C)C(=O)OCCCCCCCCCCCCNC(=O)[C@@H]1CN(C(=O)c2ccc(C(=O)N3C[C@@H](C(=O)N[C@H]4C[C@@H]4c4ccccc4)[C@H](C(=O)N[C@H]4C[C@@H]4c4ccccc4)C3)cc2)C[C@H]1C(=O)N[C@H]1C[C@@H]1c1ccccc1`, the Activity on Toll-like receptor 1/2 is 100%; in assay [1] it was 150%.
In the case of `O=C(CNC(=O)OCC1c2ccccc2-c2ccccc21)OCCCCCCCCCCCCNC(=O)[C@@H]1CN(C(=O)c2ccc(C(=O)N3C[C@@H](C(=O)N[C@H]4C[C@@H]4c4ccccc4)[C@H](C(=O)N[C@H]4C[C@@H]4c4ccccc4)C3)cc2)C[C@H]1C(=O)N[C@H]1C[C@@H]1c1ccccc1`, the Activity at Toll-like receptor 1/2 stood at 100%; in assay [1], 170%.
As to `NCC(=O)OCCCCCCCCCCCCNC(=O)[C@@H]1CN(C(=O)c2ccc(C(=O)N3C[C@@H](C(=O)N[C@H]4C[C@@H]4c4ccccc4)[C@H](C(=O)N[C@H]4C[C@@H]4c4ccccc4)C3)cc2)C[C@H]1C(=O)N[C@H]1C[C@@H]1c1ccccc1`, the Activity (at Toll-like receptor 1/2; in assay [1]) was 100% in each case.
Regarding `CC(C)(C)OC(=O)C(=O)NCC(=O)OCCCCCCCCCCCCNC(=O)[C@@H]1CN(C(=O)c2ccc(C(=O)N3C[C@@H](C(=O)N[C@H]4C[C@@H]4c4ccccc4)[C@H](C(=O)N[C@H]4C[C@@H]4c4ccccc4)C3)cc2)C[C@H]1C(=O)N[C@H]1C[C@@H]1c1ccccc1`, the Activity was found to be 110% at Toll-like receptor 1/2 and 400% in assay [1].
